Data taken from ChEMBL document CHEMBL3351370, “Straightforward entry to pyrido[2,3-d]pyrimidine-2,4(1H,3H)-diones and their ADME properties” (Bioorg Med Chem, 2014).
Values after ≈ are worked out from the molar mass of the structure shown.

Key:
Liver microsome [1] = test: Stability in human liver microsomes assessed as metabolite formation at 8 uM at 37 degC in presence of NADPH and glucose-6-phosphate; assay type: ADME
How it was run: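 Compound 8 µM with pooled human liver microsomes (45 donors, 0.5 mg protein/ml) in 0.1 M phosphate buffer pH 7.4 with 3 mM MgCl₂. Started by adding NADPH (1 mM) and glucose-6-phosphate (3 mM). 37 °C, 350 rpm. Aliquots at 0, 10, 20 and 30 min quenched in acetonitrile. Parent compound measured by HPLC-UV/fluorescence as % remaining; Clint from in vitro t1/2 method, scaled to human hepatic Clint.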

Liver microsome [2] = test: Stability in human liver microsomes assessed as metabolite formation at 8 uM at 37 degC in absence of NADPH and glucose-6-phosphate; assay type: ADME
How it was run: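 Negative control. Compound 8 µM with pooled human liver microsomes (45 donors, 0.5 mg protein/ml) in 0.1 M phosphate buffer pH 7.4 with 3 mM MgCl₂, without NADPH and glucose-6-phosphate. 37 °C, 350 rpm. Aliquots taken at 0, 10, 20 and 30 min and quenched in acetonitrile. Parent compound measured by HPLC (UV or fluorescence).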

[3] = Apparent permeability in human Caco2 cells; assay type: ADME, cell-based; settings: Caco-2
[4] = Thermodynamic solubility in FaSSIF medium after 24 hrs by UV detection and HPLC method; assay type: physicochemical; settings: read-out: Therm_solubility
How it was run: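 Excess solid added to FaSSIF (SIF powder in phosphate buffer), shaken 24 h at 175 rpm and 37 °C, then centrifuged at 20,817g for 15 min. Supernatant quantified by HPLC with UV detection. n = 3.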

Row | SMILES | Stability (Liver microsome [1]) | Stability (Liver microsome [2]) | Drug metabolism (Liver microsome [1]) | Papp [3] [×10⁻⁶ cm/s] | solubility thermodynamic at 24 h [4] [µM]
1 | C=CCn1c(=O)c2cccnc2n(C2CCCCC2)c1=O | Stable | Stable |  |  | 
2 | COc1ccc2c(c1)c(CC(=O)O)c(C)n2C(=O)c1ccc(Cl)cc1 [INDOMETHACIN] |  |  |  | 93.3 | 
3 | C=CCNC(=O)c1cccnc1NCC=C | Stable | Stable |  |  | 
4 | CCCn1c(=O)c2cccnc2n(CCC)c1=O | Stable | Stable |  |  | 
5 | C=CCNC(=O)c1cccnc1NC(C)(C)CC(C)(C)C |  | Stable | metabolite_detected |  | 
6 | CC(C)CCNC(=O)c1cccnc1NCCC(C)C | Stable | Stable |  |  | 
7 | C=CCOC(=O)c1cccnc1NC12CC3CC(CC(C3)C1)C2 |  | Stable | metabolite_detected | 1.2 | 20.7 (≈ 6.47 µg/mL)

The next lines start with the values.

Row | Stability (Liver microsome [1]) | Stability (Liver microsome [2]) | Drug metabolism (Liver microsome [1]) | Papp [3] [×10⁻⁶ cm/s] | solubility thermodynamic at 24 h [4] [µM] | SMILES
8 |  | Stable | metabolite_detected |  |  | O=C(NC1CCCCC1)c1cccnc1NC1CCCCC1
9 | Stable | Stable |  |  |  | C=CCn1c(=O)c2cccnc2n(CC=C)c1=O
10 |  | Stable | metabolite_detected |  |  | CC(C)CCn1c(=O)c2cccnc2n(CCC(C)C)c1=O
11 | Stable | Stable |  |  |  | O=c1c2cccnc2n(Cc2ccccc2)c(=O)n1Cc1ccccc1
